Assay results from ChEMBL document CHEMBL1126926, “Nonprostanoid prostacyclin mimetics. 5. Structure-activity relationships associated with [3-[4-(4,5-diphenyl-2-oxazolyl)-5- oxazolyl]phenoxy]acetic acid” (J Med Chem, 1993).

Legend:
Homo sapiens [1] = organism: Homo sapiens; test: (§1) In vitro inhibition of 5.86 uM ADP-induced human platelet aggregation in platelet rich plasma (PRP); format: functional
Method in brief: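 Human blood drawn into 1/10 volume 3.8% sodium citrate and spun 10 min at 140g to give platelet-rich plasma. Compound in DMSO added to PRP 3 min before 5.86 μM ADP. Aggregation read by Born turbidimetric aggregometry (Mustard modification) against vehicle controls over various concentrations. IC50 taken from dose-response curves, single determinations or mean of duplicates.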

Homo sapiens [2] = organism: Homo sapiens; test: as §1; format: functional; remark: listed apart in the source
Homo sapiens [3] = organism: Homo sapiens; test: Inhibitory concentration for displacing [3H]iloprost from human platelet membrane at 5.4 nM at 37 degree C
Homo sapiens [4] = organism: Homo sapiens; test: Compound tested for percent inhibition against 5.86 uM ADP-induced human platelet aggregation in platelet rich plasma (PRP); format: functional
Method in brief: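 Citrated human PRP (blood spun 10 min at 140g) preincubated 3 min with compound in DMSO, then challenged with 5.86 μM ADP. Born aggregometry (Mustard modification), compared with vehicle controls. Value is percent inhibition at a single stated concentration, from a single experiment or mean of duplicates.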

Row | IC50 (Homo sapiens [1]) | SMILES | other results
1 | 2500 nM | O=C(O)CCCCCCCCc1nc(-c2ccccc2)c(-c2ccccc2)o1 | –
2 | > 75000 nM | O=C(O)CCCCOc1ccccc1-c1nc(-c2ccccc2)c(-c2ccccc2)o1 | –
3 | 7200 nM | O=C(O)CCCCCc1ocnc1-c1nc(-c2ccccc2)c(-c2ccccc2)o1 | –
4 | – | O=C(O)COc1cccc(-c2ocnc2-c2nc(-c3ccccc3)c(-c3ccccc3)o2)c1 | IC50 (Homo sapiens [2]): 27 nM; IC50 (Homo sapiens [3]): 5.4 nM
5 | 11100 nM | O=C(O)COc1cccc(-c2ccccc2-c2nc(-c3ccccc3)c(-c3ccccc3)o2)c1 | –
6 | 130 nM | c1ccc(-c2nc(-c3ncoc3-c3cccc(OCc4nn[nH]n4)c3)oc2-c2ccccc2)cc1 | –
7 | 420 nM | O=C(O)CCCCCCc1ocnc1-c1nc(-c2ccccc2)c(-c2ccccc2)o1 | –
8 | > 76000 nM | N#CCOc1cccc(-c2ocnc2-c2nc(-c3ccccc3)c(-c3ccccc3)o2)c1 | Inhibition (Homo sapiens [4]): 14%
9 | 30 nM | O=C(O)COc1cccc(-c2ocnc2-c2nc(-c3ccccc3)c(-c3ccccc3)[nH]2)c1 | –
10 | – | Cc1nc(-c2nc(-c3ccccc3)c(-c3ccccc3)o2)c(-c2cccc(OCC(=O)O)c2)o1 | IC50 (Homo sapiens [2]): 50 nM; IC50 (Homo sapiens [3]): 36.6 nM
11 | – | O=C(O)COc1cccc(-c2[nH]ncc2-c2nc(-c3ccccc3)c(-c3ccccc3)o2)c1 | IC50 (Homo sapiens [2]): 180 nM
12 | > 72000 nM | O=C(O)COc1cccc(-c2ocnc2-c2onc(-c3ccccc3)c2-c2ccccc2)c1 | Inhibition (Homo sapiens [4]): 36%
13 | > 80000 nM | O=C(O)CCCc1ocnc1-c1nc(-c2ccccc2)c(-c2ccccc2)o1 | Inhibition (Homo sapiens [4]): 44%
14 | – | O=C(O)COc1cccc(/C=C\c2nc(-c3ccccc3)c(-c3ccccc3)o2)c1 | IC50 (Homo sapiens [3]): 6 nM
15 | > 75000 nM | O=C(O)CCCOc1ccccc1-c1nc(-c2ccccc2)c(-c2ccccc2)o1 | –
16 | – | Cn1ncc(-c2nc(-c3ccccc3)c(-c3ccccc3)o2)c1-c1cccc(OCC(=O)O)c1 | IC50 (Homo sapiens [2]): 1060 nM; IC50 (Homo sapiens [3]): 337 nM
17 | > 70000 nM | O=C(O)COc1cccc(-c2ocnc2-c2nnc(-c3ccccc3)n2-c2ccccc2)c1 | –
18 | > 73000 nM | O=C(O)COc1ccc(-c2ocnc2-c2nc(-c3ccccc3)c(-c3ccccc3)o2)cc1 | Inhibition (Homo sapiens [4]): 44%
19 | 15900 nM | O=C(O)CCCCc1ocnc1-c1nc(-c2ccccc2)c(-c2ccccc2)o1 | –
20 | – | Cn1cc(-c2nc(-c3ccccc3)c(-c3ccccc3)o2)c(-c2cccc(OCC(=O)O)c2)n1 | IC50 (Homo sapiens [2]): 650 nM; IC50 (Homo sapiens [3]): 302 nM
21 | 11600 nM | O=C(O)CCCCCCCc1ocnc1-c1nc(-c2ccccc2)c(-c2ccccc2)o1 | –
22 | 150 nM | O=C(O)COc1cccc(-c2ocnc2-c2nc(-c3ccccc3)c(-c3ccccc3)s2)c1 | –
23 | > 60000 nM | O=C(O)COc1cccc(-c2oc(-c3ccccc3)nc2-c2nc(-c3ccccc3)c(-c3ccccc3)o2)c1 | Inhibition (Homo sapiens [4]): 36%
24 | 160 nM | O=C(O)COc1cccc(-c2ncoc2-c2nc(-c3ccccc3)c(-c3ccccc3)o2)c1 | –
25 | 100 nM | Cc1ccc(-c2nc(-c3ncoc3-c3cccc(OCC(=O)O)c3)oc2-c2ccc(C)cc2)cc1 | –
26 | 450 nM | O=C(O)COc1cccc(-c2ocnc2-c2nc(-c3ccsc3)c(-c3ccsc3)o2)c1 | –
27 | 8 nM | CCCCC[C@H](O)/C=C/[C@@H]1[C@H]2C/C(=C/CCCC(=O)O)O[C@H]2C[C@H]1O [EPOPROSTENOL] | –
28 | – | CC#CCC(C)[C@H](O)/C=C/[C@@H]1[C@H]2C/C(=C/CCCC(=O)O)C[C@H]2C[C@H]1O (some centres not stated) [ILOPROST] | IC50 (Homo sapiens [3]): 47.7 nM
